Data on two compounds can be found in ChEMBL document CHEMBL6092224, “The Discovery and Preclinical Profile of ALG-000184, a Prodrug of the Potent Hepatitis B Virus Capsid Assembly Modulator ALG-001075” (J Med Chem, 2024).

The source made the active and inactive calls. No cut-off for these calls is given here.

Data set [1] can be described thus: Apparent permeability across apical to basal side in human Caco-2 cells at 2 uM incubated for 1 hr. It is filed as ADME, cell-based. In short, it runs like this: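 Bidirectional transport across Caco-2 cells in HBSS, pH 7.4, 0.1% final DMSO. Compound was tested at 1 or 2 μM for 1 h at 37 °C, 5% CO2. Apical and basal samples gave apparent permeability A→B and B→A, and the efflux ratio.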
In general terms: Caco-2 monolayers are a common model of the intestinal barrier.

A short description of data set [2]: Cytotoxicity against human HepG2.117 cells assessed as cell viability upto 50 uM. It is filed as toxicity, cell-based. The settings on record: hepg2.117, 50 µM.
Data set [3] deals with Hepatitis B virus. In words: Antiviral activity against HBV infected in human primary hepatocyte cells assessed as decrease in HBV RNA production pre-infected cells with virus followed by compound treatment for 3 days and subsequent replacement of medium with compound measured after 4 days by qPCR analysis. Format: functional, organism-based.
A short description of data set [4]: Plasma protein binding in mouse at 1 uM incubated for 4 to 24 hrs by equilibrium dialysis method. It is filed as ADME, cell-free. The settings on record: time 4-24 hrs, read-out: PPB (converted). The method in brief:
(§1)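 Rapid equilibrium dialysis in mouse, rat, dog, monkey or human plasma for 4 or 24 h; test concentrations 1, […].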
On the technique in general: In equilibrium dialysis only unbound substance equilibrates across the membrane.

Data set [5] is described as follows: Plasma protein binding in Cynomolgous monkey at 1 uM incubated for 4 to 24 hrs by equilibrium dialysis method. It is filed as ADME, cell-free, Macaca fascicularis. The settings on record: cynomolgus monkey, time 4-24 hrs, read-out: PPB (converted). In short, it runs like this:
as §1

Data set [6] can be described thus: Ratio of drug concentration in blood to plasma in human at 5 uM incubated for 60 mins. It is filed as ADME, cell-free. In short, it runs like this: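 Compound at 5 μM in whole blood of each species, 37 ± 1 °C for 60 min; blood-to-plasma ratio and red blood cell partitioning determined.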
The nature of data set [7]: Volume of distribution at steady state in C57BL/6J mouse at 1 mg/kg, iv by LC-MS/MS analysis. Format: ADME, organism-based. The settings on record: in vivo, read-out: Vdss. The method in brief:
(§2)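 Fasted males (C57BL6 mice, Sprague−Dawley rats, beagle dogs, cynomolgus monkeys) given a single IV dose of 1 mg/kg in 80% PEG 400 in water. Plasma concentrations measured by LC-MS/MS. Vss derived by noncompartmental analysis using nominal dose and nominal sampling times.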

The nature of data set [8]: Cmax in C57BL/6J mouse at 5 mg/kg, po by LC-MS/MS analysis. Format: ADME, organism-based. The settings on record: in vivo. The method in brief:
(§3)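 Single dose to fasted male C57BL6 mice, Sprague-Dawley rats, beagle dogs and cynomolgus monkeys, either IV at 1 mg/kg or PO as a solution at 5 mg/kg, in 80% PEG 400 in water. Plasma concentrations were measured by LC-MS/MS. PK parameters come from noncompartmental analysis using nominal doses and nominal sampling times.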

A short description of data set [9]: AUC (infinity) in Sprague-Dawley rat at 1 mg/kg, iv by LC-MS/MS analysis. It is filed as ADME, organism-based. The settings on record: in vivo. In short, it runs like this:
as §3

Data set [10] can be described thus: Volume of distribution at steady state in Beagle dog at 1 mg/kg, iv by LC-MS/MS analysis. Format: ADME, organism-based, Canis lupus familiaris. The settings on record: in vivo, read-out: Vdss. The method in brief: as §2
The nature of data set [11]: Cmax in Beagle dog at 5 mg/kg, po by LC-MS/MS analysis. Format: ADME, organism-based, Canis lupus familiaris. The settings on record: in vivo. The method in brief:
as §3

A short description of data set [12]: Tmax in Cynomolgous monkey at 5 mg/kg, po by LC-MS/MS analysis. Format: ADME, organism-based, Macaca fascicularis. The settings on record: cynomolgus monkey, in vivo. In short, it runs like this:
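Fasted males (C57BL6 mice, Sprague−Dawley rats, beagle dogs, cynomolgus monkeys) given a single oral solution dose of 5 mg/kg in 80% PEG 400 in water. Plasma sampled over time, analysed by LC-MS/MS. Noncompartmental analysis used nominal doses and nominal sampling times.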

Data set [13] is described as follows: Toxicity in C57BL/6 mouse infected with AAV-Hepatitis B virus assessed as change in body weight at 15 mg/kg, po bid for 56 days followed by induction of compound washout period for 14 days. The settings on record: in vivo, 1680 h, time 70 day. Format: organism-based.
The test system of data set [14] is MDCKII-MDR1. The data set can be described thus: Substrate activity at p-gp in MDCKII-MDR1 cells incubated for 150 mins. The settings on record: Canis lupus familiaris. It is filed as cell-based. In short, it runs like this: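 P-gp substrate test in MDR1-MDCK II and parental MDCK II cells, with or without the P-gp inhibitor GF120918, 150 min incubation. Parent compound run at 2 μM; prodrug at 2, 10 and 100 μM.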

The target in data set [15] is Solute carrier family 22 member 1 (Homo sapiens, UniProt O15245). In words: Inhibition of OCT1 (unknown origin) transfected in HEK293 cells. Format: cell-based. The method in brief: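 HEK-293 cells transfected with the uptake transporter; uptake of known probe substrates measured with test compound at eight concentrations (0.0229–50.0 μM or 0.0457–100 μM); inhibition at each concentration used to calculate IC50.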

Data set [16] concerns Nav1.5. In words: Inhibition of Nav1.5 (unknown origin) expressed in mammalian cells at 10 uM by automated patch-clamp method. Format: toxicity, cell-based, Homo sapiens. The settings on record: mammalian cells expressing Nav1.5. In short, it runs like this: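 Currents of hERG, Nav1.5 or Cav1.2 channels expressed in mammalian cells recorded by automated patch clamp (QPatch 48) at room temperature.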
(In general: Patch clamp records ionic current or voltage across a cell membrane.)

Chain of Solute carrier family 22 member 1 (O15245 whole entry): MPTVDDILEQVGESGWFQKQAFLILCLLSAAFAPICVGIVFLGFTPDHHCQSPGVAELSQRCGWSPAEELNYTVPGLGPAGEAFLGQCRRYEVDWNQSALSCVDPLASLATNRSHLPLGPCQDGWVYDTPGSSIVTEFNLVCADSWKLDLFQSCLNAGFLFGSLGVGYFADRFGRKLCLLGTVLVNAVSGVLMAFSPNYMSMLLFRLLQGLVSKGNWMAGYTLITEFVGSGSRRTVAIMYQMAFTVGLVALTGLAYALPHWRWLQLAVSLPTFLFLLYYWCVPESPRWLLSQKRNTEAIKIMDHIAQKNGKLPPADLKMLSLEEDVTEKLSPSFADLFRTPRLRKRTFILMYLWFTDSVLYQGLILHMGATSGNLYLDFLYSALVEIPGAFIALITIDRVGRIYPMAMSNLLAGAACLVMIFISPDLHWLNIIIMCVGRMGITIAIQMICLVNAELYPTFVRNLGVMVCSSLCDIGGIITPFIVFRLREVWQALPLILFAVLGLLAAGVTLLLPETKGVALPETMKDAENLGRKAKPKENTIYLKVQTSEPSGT

As usually defined, the Papp A→B is the apparent permeability from the apical to the basolateral side of a cell layer. `C#CC1(N(COP(=O)([O-])[O-])C(=O)C(=O)c2c(C)c(C(=O)Nc3ccc(F)c(C#N)c3)n(C)c2C)COC1.[Na+].[Na+]`: the Papp A→B at 1 h, 2 µM in [1] stood at 4.6 ×10⁻⁶ cm/s.
In general, EC50 refers to the concentration giving half of the maximal effect. The term Cmax denotes the highest concentration seen after dosing. The term AUC(0-inf) denotes the area under the concentration-time curve extrapolated to infinity. As a reminder, the Tmax is the time from dosing to the highest level. For orientation: IC50 means the point on the concentration scale where inhibition reaches its midpoint. As to `C#CC1(NC(=O)C(=O)c2c(C)c(C(=O)Nc3ccc(F)c(C#N)c3)n(C)c2C)COC1`, the Activity entry in data set [2] and in data set [13] was “Non-toxic” each time. Moreover, in [3], the EC50 was determined as 0.0547 µM. The figures for the fraction unbound at 1 µM in [4] and in data set [5] were 0.354 and 0.284, respectively. In addition, in [6], the blood plasma ratio at 1 h, 5 µM is 0.73. In addition, the Vd turned out to be 1 L/kg in data set [7] and 1.03 L/kg in data set [10]. For the same compound, the highest concentration (Cmax) in data set [8] was 2290 ng/mL; in data set [11], 1900 ng/mL. The compound further had an AUC(0-inf) in data set [9] of 2780 ng·h/mL. In addition, the Tmax in data set [12] turned out to be 1.17 h. Besides, the result in data set [14] was Active. Also, the half-maximal inhibitory concentration (IC50) in data set [15] was > 11.8 µM; in data set [16], > 10 µM.
